Experimental data reported in ChEMBL document CHEMBL1795237, “Total synthesis of largazole and analogues: HDAC inhibition, antiproliferative activity and metabolic stability” (Bioorg Med Chem, 2011).
Activity calls are given as the source filed them. No cut-off for these calls is given here.

Tests used:
MCF7 = assay: Growth inhibition of human MCF7 cells; format: functional
[1] = Half life in mouse liver homogenates at 100 uM by UPLC/MS analysis; format: ADME, tissue-based
Outline: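 Compound added to preincubated murine liver homogenate (tissue broken up in 10 mM Tris pH 7.4, 1:3 w:v) at 37 °C, final 100 μM. Samples taken at 0, 15, 30, 45, 60, 120 min, quenched in methanol, centrifuged 10,000g to remove protein. Supernatant analyzed by reversed-phase C18 UPLC with MeOH/water/0.05% TFA gradient; parent ions monitored by ESI MS selected ion recording.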

[2] = molecular target: T1, Histone deacetylase (Homo sapiens) (UniProt Q13547+O15379+Q9UBN7+Q92769+Q9UQL6+Q8WUI4+Q9BY41+Q96DB2+P56524+Q9UKV0+Q969S8); conditions: MCF7, 100 nM
[3] = molecular target: T1, Histone deacetylase (Homo sapiens); conditions: SKBr3, 100 nM
[4] = molecular target: T1, Histone deacetylase (Homo sapiens); conditions: MDA-MB-231, 100 nM

| half-life at 100 µM [1] [min] | Structure (SMILES) | GI (MCF7) [nM] | inhibition [2] | inhibition [3] | inhibition [4] |
| --- | --- | --- | --- | --- | --- |
| ≤ 5 | C[C@@]12CSC(=N1)c1csc(n1)CNC(=O)C[C@@H](/C=C/CCS)OC(=O)CCNC2=O | 5900 |  |  |  |
| 32 | C[C@@]12CSC(=N1)c1csc(n1)CNC(=O)C[C@@H](/C=C/CCS)OC(=O)CNC2=O | 2458 |  |  |  |
| ≤ 5 | CC(C)[C@H]1NC(=O)C(C)(C)NC(=O)c2csc(n2)CNC(=O)C[C@@H](/C=C/CCS)OC1=O | > 10000 |  |  |  |
|  | CC(C)[C@H]1NC(=O)[C@]2(C)CSC(=N2)c2csc(n2)CNC(=O)C[C@@H](/C=C/CCS)OC1=O [LARGAZOLE THIOL] | 277 | inactive | inactive | inactive |
|  | CC(C)[C@H]1NC(=O)[C@]2(C)CSC(=N2)c2csc(n2)[C@@H](Cc2ccccc2)NC(=O)C[C@@H](/C=C/CCS)OC1=O | 377 |  |  |  |

| Structure (SMILES) | half-life at 100 µM [1] [min] | GI (MCF7) [nM] | inhibition [2] | inhibition [3] | inhibition [4] |
| --- | --- | --- | --- | --- | --- |
| CC(C)[C@@H]1NC(=O)[C@]2(C)CSC(=N2)c2csc(n2)CNC(=O)C[C@@H](/C=C/CCS)OC1=O [LARGAZOLE THIOL] | 51 |  |  |  |  |
| CCCCCCCC(=O)SCC/C=C/[C@@H]1CC(=O)NCc2nc(cs2)C2=N[C@@](C)(CS2)C(=O)N[C@@H](C(C)C)C(=O)O1 [LARGAZOLE] | ≤ 5 | 5 | Active | Active | Active |
